Measured values gathered from unrelated publications.

| Structure (SMILES) | target or system | assay | system | setting | measurement | result |
| --- | --- | --- | --- | --- | --- | --- |
| CC(C)(C)[C@H](NC(=O)C(F)(F)F)C(=O)N1C[C@H]2[C@@H]([C@H]1C(=O)N[C@H](C#N)C[C@@H]1CCNC1=O)C2(C)C | Huh-7 | cell growth or viability | – | – | CC50 | > 100 µM |
| COc1ccc(NC(=O)N2CCCCN3[C@H](CN(C)C)[C@H](c4ccc(C#Cc5ccccc5)cc4)[C@@H]3C2)cc1 | HepG2 | cell growth or viability, ATP luminescence | – | 72 h | CC50 | 6.08 µM |
| CC[C@H](C)[C@H](NC(=O)[C@H](Cc1ccccc1)NC(=O)[C@H](CCC(=O)O)NC(=O)[C@H](CCCCN)NC(=O)[C@H](C)NC(=O)[C@H](C)NC(=O)[C@H](CCC(N)=O)NC(=O)CNC(=O)[C@H](CCC(=O)O)NC(=O)[C@H](CC(C)C)NC(=O)[C@H](Cc1ccc(O)cc1)NC(=O)[C@H](CO)NC(=O)[C@H](CO)NC(=O)[C@@H](NC(=O)[C@H](CC(=O)O)NC(=O)[C@H](CO)NC(=O)[C@@H](NC(=O)[C@H](Cc1ccccc1)NC(=O)[C@@H](NC(=O)CNC(=O)[C@H](CCC(=O)O)NC(=O)[C@H](C)NC(=O)N(N)Cc1c[nH]cn1)[C@@H](C)O)[C@@H](C)O)C(C)C)C(=O)N[C@@H](C)C(=O)N[C@@H](Cc1c[nH]c2ccccc12)C(=O)N[C@@H](CC(C)C)C(=O)N[C@H](C(=O)N[C@@H](CCCNC(=N)N)C(=O)NCC(=O)N[C@@H](CCCNC(=N)N)C(=O)NCC(=O)O)C(C)C | – | – | male CD-1 mouse, plasma | intravenous, 1 mg/kg, single dose | MRT | 8.4 min |
| CCOC(=O)c1c(NC(=O)CNC(C)C)sc2c1CCCCC2 | – | – | male mouse, plasma | intraperitoneal, 100 mg/kg, single dose | MRT(0-inf) | 247 min |
| CC(=O)c1c(C)c2cnc(Nc3ccc(C4CCN(CCS(C)(=O)=O)CC4)cn3)nc2n(C2CCCC2)c1=O | – | metabolic stability | human, liver microsomes | – | half-life | 28.6 min |
| CC(C)=CCC[C@](C)(O[C@@H]1O[C@H](CO)[C@@H](O)[C@H](O)[C@H]1O)[C@H]1CC[C@]2(C)[C@@H]1[C@H](O)C[C@@H]1[C@@]3(C)CC[C@H](O)C(C)(C)[C@@H]3CC[C@]12C | – | – | mouse, plasma | intravenous, 2 mg/kg | MRT | 510 min |
| N#C[C@@]1(n2ccc(N)nc2=O)O[C@H](CO)[C@@H](O)[C@H]1O | Huh-7 | cell growth or viability | – | – | CC50 | 99.5 µM |
| CC(C)CC(=O)OC[C@H]1O[C@@](C#N)(c2ccc3c(N)ncnn23)[C@H](O)[C@@H]1O | – | metabolic stability | human, plasma | 5 µM | half-life | 7.93 min |
| CC(C)[C@]12O[C@H]1[C@@H]1O[C@]13[C@]1(O[C@H]1C[C@H]1C4=C(CC[C@@]13C)C(=O)OC4)[C@@H]2O | – | – | SCID mouse, plasma | intravenous, 0.6 mg/kg | MRT | 28.8 min |
| Cc1[nH]c(C)c(S(=O)(=O)Nc2ccc(S(F)(F)(F)(F)F)c(Cl)c2)c1C(=O)N1CCC(F)(F)C1 | – | metabolic stability | human, liver microsomes | – | half-life | 13 min |
| c1ccc2c(c1)[I+]c1ccccc1-2 | HepG2 | cell growth or viability, ATP luminescence | – | 72 h | CC50 | 1.28 µM |
